What was measured:
Plasmodium falciparum = experiment: Antiplasmodial activity against chloroquine and pyrimethamine-resistant Plasmodium falciparum K1; type: functional, organism-based
In short: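 Compounds were prepared as 10 mg/mL DMSO stocks, diluted in serum-free medium, then brought to test concentrations in complete medium without hypoxanthine. DMSO was at most 1% in the top-concentration wells. IC50 values come from two replicate experiments, with chloroquine as the reference standard. Rat L6 myoblast IC50 served for the selectivity index.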

[1] = Selectivity index, Ratio of IC50 for rat L6 cells to IC50 for Plasmodium falciparum K1; type: functional
In short: (§1)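 Selectivity index is the L6 myoblast cytotoxicity IC50 divided by the IC50 against the respective parasite. Both IC50 values come from two replicate experiments, with compounds diluted from 10 mg/mL DMSO stocks and final DMSO at most 1%.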

Trypanosoma cruzi = experiment: Antitrypanosomal activity against Trypanosoma cruzi Tulahuen C2C4; type: functional, organism-based
In short: (§2)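 Test compounds were made up as 10 mg/mL stocks in 100% DMSO, warmed or sonicated to dissolve, then diluted in serum-free medium and brought to working concentration in complete medium without hypoxanthine. DMSO was at most 1% in the top-concentration wells. IC50 was determined by previously described methods, with values from two replicate experiments. Reference drugs were chloroquine, melarsoprol, benznidazole, miltefosine and podophyllotoxin (L6).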

[2] = Selectivity index, Ratio of IC50 for rat L6 cells to IC50 for Trypanosoma cruzi Tulahuen C2C4; type: functional; in short: as §1
[3] = tested on: Trypanosoma brucei rhodesiense; experiment: Antitrypanosomal activity against Trypanosoma brucei rhodesiense STIB900; type: functional, organism-based; in short: as §2
[4] = Selectivity index, Ratio of IC50 for rat L6 cells to IC50 for Trypanosoma brucei rhodesiense STIB900; type: functional; in short: as §1
Leishmania donovani = experiment: Antileishmanial activity against Leishmania donovani MHOM-ET-67/L82 axenic amastigotes; type: functional, organism-based; in short: as §2
[5] = Selectivity index, Ratio of IC50 for rat L6 cells to IC50 for Leishmania donovani MHOM-ET-67/L82 axenic amastigotes; type: functional; in short: as §1
L6 = experiment: Cytotoxicity against rat L6 cells; type: cell-based; in short: as §2

| SMILES | IC50 (Plasmodium falciparum) [nM] | Ratio IC50 [1] | IC50 (Trypanosoma cruzi) [nM] | Ratio IC50 [2] | IC50 [3] [nM] | Ratio IC50 [4] | IC50 (Leishmania donovani) [nM] | Ratio IC50 [5] | IC50 (L6) [nM] |
| --- | --- | --- | --- | --- | --- | --- | --- | --- | --- |
| CCCN(CCC)c1ccc2nc3ccc(N(CCC)CCC)cc3[o+]c2c1.[Cl-] | 2 | 165 | 17 | 23.6 | 23 | 17.4 | 2 | 165 | 400 |
| [Cl-].c1cc2nc3ccc(N4CCOCC4)cc3[o+]c2cc1N1CCOCC1 | 431 | 66.5 | 7090 | 4 | 8740 | 3.3 | 5180 | 5.5 | 28600 |
| CCCN(CCC)c1ccc2nc3ccc(N4CCOCC4)cc3[o+]c2c1.[Cl-] | 5 | 3883 | 406 | 47.6 | 871 | 22.2 | 754 | 25.6 | 19300 |
| CN(C)c1ccc2nc3ccc(N4CCSCC4)cc3[o+]c2c1.[Cl-] | 6 | 4022.5 | 608 | 36.6 | 5470 | 4.1 | 14400 | 1.5 | 22200 |
| CCN(CC)c1ccc2nc3ccc(N4CCOCC4)cc3[o+]c2c1.[Cl-] | 29 | 1363.6 | 2940 | 13.6 | 4070 | 9.9 | 16300 | 2.5 | 40100 |
| COc1cc([C@@H]2c3cc4c(cc3[C@H](O)[C@H]3COC(=O)[C@H]23)OCO4)cc(OC)c1OC [PODOFILOX] | – | – | – | – | – | – | – | – | 20 |
| CCCN(CCC)c1ccc2nc3ccc(N4CCCCC4)cc3[o+]c2c1.[Cl-] | 8 | 105.3 | 23 | 35.1 | 238 | 3.3 | 98 | 8.1 | 790 |
| CN(C)c1ccc2nc3ccc(N4CCOCC4)cc3[o+]c2c1.[Cl-] | 23 | 2153.9 | 5060 | 9.8 | 2590 | 19.2 | 1060 | 47.2 | 49800 |
| CN(C)c1ccc2nc3ccc(N4CCCC4)cc3[o+]c2c1.[Cl-] | 6 | 2166.5 | 258 | 51 | 91 | 144.4 | 1710 | 7.7 | 13100 |
| O=C(Cn1ccnc1[N+](=O)[O-])NCc1ccccc1 [BENZNIDAZOLE] | – | – | 866 | – | – | – | – | – | – |
| [Cl-].c1cc2nc3ccc(N4CCCCC4)cc3[o+]c2cc1N1CCCCC1 | 5 | 1050 | 81 | 67.7 | 154 | 35.6 | 1140 | 4.8 | 5470 |
| [Cl-].c1cc2nc3ccc(N4CCCC4)cc3[o+]c2cc1N1CCCC1 | 3 | 1400 | 121 | 32.6 | 160 | 24.6 | 37 | 107.7 | 3930 |
| CCN(CC)c1ccc2nc3ccc(N4CCCCC4)cc3[o+]c2c1.[Cl-] | 3 | 2390 | 48 | 132.8 | 245 | 26.3 | 1440 | 4.5 | 6430 |
| CN(C)c1ccc2nc3ccc(N4CCCCC4)cc3[o+]c2c1.[Cl-] | 3 | 7740 | 174 | 129 | 843 | 26.7 | 1660 | 13.6 | 22500 |
| CCCN(CCC)c1ccc2nc3ccc(N4CCCC4)cc3[o+]c2c1.[Cl-] | 3 | 355 | 36 | 25.4 | 16 | 59.2 | 16 | 59.2 | 920 |
| CCCCCN(CCCCC)c1ccc2nc3ccc(N4CCCCC4)cc3[o+]c2c1.[Cl-] | 2 | 63 | 15 | 9 | 22 | 6.3 | 2 | 63 | 140 |
| CCCCN(CCCC)c1ccc2nc3ccc(N4CCCCC4)cc3[o+]c2c1.[Cl-] | 7 | 12.3 | 58 | 1.5 | 269 | 0.3 | 2 | 37 | 90 |
| CCN(CC)c1ccc2nc3ccc(N4CCSCC4)cc3[o+]c2c1.[Cl-] | 8 | 2822 | 154 | 141.1 | 1610 | 13.5 | 1000 | 21.6 | 21700 |
| CCCCCCCCCCCCCCCCOP(=O)([O-])OCC[N+](C)(C)C [MILTEFOSINE] | – | – | – | – | – | – | 280 | – | – |
| CCN(CC)c1ccc2nc3ccc(N(CC)CC)cc3[o+]c2c1.[Cl-] | 3 | 2410 | 36 | 185.4 | 228 | 29.4 | 214 | 31.3 | 6700 |
| CCN(CC)c1ccc2nc3ccc(N4CCCC4)cc3[o+]c2c1.[Cl-] | 6 | 1390 | 56 | 139 | 168 | 46.3 | 654 | 11.9 | 7770 |
| CCCCCCN(CCCCCC)c1ccc2nc3ccc(N4CCCCC4)cc3[o+]c2c1.[Cl-] | 4 | 48 | 21 | 9.6 | 14 | 13.7 | 14 | 13.7 | 200 |
| CCCN(CCC)c1ccc2nc3ccc(N4CCSCC4)cc3[o+]c2c1.[Cl-] | 7 | 976.7 | 163 | 43.1 | 1510 | 4.6 | 1170 | 6 | 7010 |

Source: ChEMBL document CHEMBL1150378, “Synthesis and in vitro antiprotozoal activities of water-soluble, inexpensive 3,7-bis(dialkylamino)phenoxazin-5-ium derivatives” (J Med Chem, 2008)
